# Screens: PubChem, The Scripps Research Institute Molecular Screening Center
# TAAR1 antag – antagonists of human TAAR1; Q96RJ0; CHO RD-HGA16 TAAR1, Fluo-8 calcium fluorescence, antagonist; inhibition, % at 3 µM; actives 1.5% (n = 360,000); AID 624466;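 active means inhibition above a per-plate cutoff, the mean inhibition of test compounds on that plate plus 3 SD, cut at about 49% in these data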;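 further: 0% = DMSO plus EC80 beta-PEA response and 100% = DMSO alone without agonist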
# Target sequence (Q96RJ0 whole entry, looked up): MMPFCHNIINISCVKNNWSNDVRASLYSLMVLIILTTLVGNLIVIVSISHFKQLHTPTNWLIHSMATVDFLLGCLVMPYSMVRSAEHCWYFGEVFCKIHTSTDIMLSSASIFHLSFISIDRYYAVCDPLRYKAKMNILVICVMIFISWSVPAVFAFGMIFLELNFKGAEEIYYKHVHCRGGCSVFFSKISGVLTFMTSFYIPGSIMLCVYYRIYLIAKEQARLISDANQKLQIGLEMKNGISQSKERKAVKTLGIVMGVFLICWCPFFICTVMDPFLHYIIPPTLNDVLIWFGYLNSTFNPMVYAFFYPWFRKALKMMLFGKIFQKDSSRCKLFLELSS
#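 Test system – hTAAR1-expressing CHO RD-HGA16 cells, Gα16-coupled · Also added – β-PEA at EC80 concentration, post-compound challenge · Compound – 3 µM, single point · Incubation – dye loading 75 min at 37 °C, then 30 min room temperature · Measured by – Fluo-8 intracellular calcium dye fluorescence, real-time kinetic reads · Benchmarks – vehicle and agonist controls · Replicates – singlicate, one well per test compound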
# OX1R antag-1 – antagonists of human orexin 1 receptor (OX1R). O43613. OX1R-expressing cells, FRET antagonist read-out. inhibition, % at 6.6 µM. actives 1.8% (n = 330,000); in the data active means inhibition mostly above about 38%, no sharp cut-off; inactive means mostly below about 40%;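 further: 0% = agonist challenge alone and 100% = reference antagonist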
# OX1R antag-2 – antagonists of human orexin 1 receptor | O43613 | CHO/OX1R cells, Fluo-8 calcium fluorescence, orexin A | inhibition, % at 5 µM | actives 0.43% (n = 330,000) | AID 434989;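 active means inhibition above its plate's threshold, mean inhibition of all tested compounds on the plate plus 3 SD, cut at about 37% in these data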;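 further: 0% = orexin A challenge wells and 100% = SB-334867-A antagonist wells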
# TAAR1 ag – agonists of human TAAR1; Q96RJ0; CHO RD-HGA16 TAAR1, Fluo-8 calcium fluorescence; vehicle wells 0%, saturating PEA agonist 100%; activation, % at 3 µM; actives 0.99% (n = 360,000);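 active means activation above the mean activation of all test compounds in the run plus 3 SD, cut at about 38% in these data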
#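 test system = CHO RD-HGA16 cells carrying human TAAR1 plus Gα16 | schedule = 17-24 h seeding, 75 min 37 °C dye, 30 min RT | compound dosing = 3 µM single concentration | control set = DMSO and PEA EC100 | replicates = n 1 | signal = Fluo-8 fluorescence, 5 s baseline then 140 s kinetic read | measure = percent activation vs PEA EC100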
# CHO parental Ca – counter-screen for OX1R antagonists: effect in parental CHO cells. inhibition, % at 5.6 µM. actives 0.63% (n = 330,000). parental CHO-K1, ATP-induced calcium, Fluo-8 fluorescence;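 active means inhibition above that plate's mean sample inhibition plus 3 SD, cut at about 26% in these data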;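 further: 0% = ATP-challenged DMSO wells and 100% = DMSO wells without ATP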
#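 Test system: untransfected parental CHO cell line. Compound: one dose, 5.6 µM nominal. Detection: intracellular calcium via Fluo-8 no-wash fluorescent dye. Measure: % inhibition. Benchmarks: ATP-challenged DMSO wells low, unchallenged DMSO wells high.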
# GPR7 antagonist – blocks human GPR7 receptor signaling | P48145 | GPR7-expressing cells, fluorescence antagonist assay | inhibition, % at 4.4 µM | actives 1.1% (n = 290,000) | AID 1861; in the data active means inhibition above about 16%, passing the limit was not always enough;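 further: cells stimulated with the agonist NPW; 0% = agonist with vehicle and 100% = vehicle without agonist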
# TAAR1 ag confirm – human TAAR1 agonism, confirmed; shares compounds with TAAR1 ag; CHO RD-HGA16 TAAR1, Fluo-8 calcium fluorescence; scaled: DMSO 0%, maximal phenethylamine 100%; activation, % at 3 µM; actives 82% (n = 2,400); AID 651783;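 active means activation above a cutoff set at the run's mean compound activation plus 3 SD, cut at about 39% in these data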
# Ga16 nonsel ag – counter-screen for TAAR1 agonists: nonselective agonists in parental cells. AID 651787. CHO-Ga16 parental, Fluo-8 calcium fluorescence; normalized to maximal ATP response, DMSO zero. shares compounds with TAAR1 ag. actives 50% (n = 2,400). activation, % at 3 µM;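 active means activation above the run cutoff, the mean activation over all tested wells plus 3 SD, cut at about 12% in these data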;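 further: 0% = DMSO wells and 100% = maximal ATP response on the peak over basal ratio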
# TAAR1 desensitize – counter-screen for human TAAR1 agonists: agonists that desensitize TAAR1 | shares compounds with TAAR1 ag | CHO RD-HGA16 hTAAR1, Fluo-8 calcium, beta-PEA response inhibition | inhibition, % at 3 µM | actives 46% (n = 2,400);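 active means inhibition above the run cutoff, the mean inhibition of all test compounds plus 3 SD, cut at about 49% in these data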;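 further: beta-PEA stimulus applied at its EC80; loss of beta-PEA calcium signal after compound pretreatment read as receptor desensitization; 0% = DMSO with beta-PEA at EC80 and 100% = DMSO alone without agonist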
# Ga16 nonsel ant – nonselective Ga16 antagonism, counter-screen | shares compounds with TAAR1 ag | CHO-Ga16 ATP-induced calcium, Fluo-8 fluorescence | inhibition, % at 3 µM | actives 39% (n = 2,400) | AID 651952;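 active means inhibition above the plate's mean compound inhibition plus 3 SD, computed per plate, cut at about 22% in these data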;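 further: 0% = EC80 ATP with DMSO and 100% = DMSO wells without ATP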
# An asterisk follows results filed as active; nt = no result given. Sampled rows, rich in hits. Any-hit rate of the full collection: about 4.6%.
SMILES,TAAR1 antag,OX1R antag-1,OX1R antag-2,TAAR1 ag,CHO parental Ca,GPR7 antagonist,TAAR1 ag confirm,Ga16 nonsel ag,TAAR1 desensitize,Ga16 nonsel ant
Cc1c(C(=O)NCCc2ccccc2)oc2ccc(S(=O)(=O)N3CCC4(CC3)OCCO4)cc12,77.3*,52.7,27.1,93.0*,-4.5,15.2,91.7*,11.7*,89.0*,36.2*
CC(C)(C)C(=O)c1c(N)[nH]c(C(=O)c2ccccc2)c1-c1ccccc1,-8.5,nt,nt,9.5,nt,nt,nt,nt,nt,nt
CC(=O)N1c2ccc(S(=O)(=O)N(C)CC(=O)NC3CCCCC3C)cc2CC1C (stereo not drawn),nt,12.8,-15.9,nt,-9.2,2.0,nt,nt,nt,nt
COc1ccc(CN(C)C(=O)COC(=O)c2ccc(-c3ccccc3)cc2)c(OC)c1OC,47.0,nt,nt,5.9,nt,nt,nt,nt,nt,nt
COc1ccc(C(=O)NNC(=S)NC(=O)c2ccc(OC)cc2)cc1,81.1*,6.9,23.3,110.0*,11.6,0.0,87.5*,88.9*,49.4*,47.3*
O=C(COc1ccc(-n2cnnn2)cc1)Nc1ccc(F)c(F)c1,27.0,5.6,5.7,3.4,10.0,nt,nt,nt,nt,nt
OC[C@H]1O[C@@H](c2nc(-c3ccccc3Br)no2)[C@H](O)[C@@H](O)[C@H]1O,-1.2,nt,nt,1.4,nt,nt,nt,nt,nt,nt
COC(=O)C1OC(OC2CC[C@]3(C)C(CC[C@@]4(C)[C@@H]3CC=C3[C@@H]5CC(C)(C)CC[C@]5(C(=O)OC5OC(CO)C(O)C(O)C5O)CC[C@]34C)C2(C)C)C(O)C(O)C1O[C@H]1OCC(O)C(O)C1O (stereo partly drawn),nt,-3.0,15.6,nt,-4.5,nt,nt,nt,nt,nt
COc1ccc(Nc2ncc(C(=O)N3CCC(C(N)=O)CC3)c3ccccc23)cc1,-3.8,11.7,-2.3,1.6,-8.4,-2.1,nt,nt,nt,nt
CCn1c(SCC(=O)N(C)c2c(N)n(Cc3ccccc3)c(=O)[nH]c2=O)nnc1-c1cccs1,-18.2,nt,nt,1.8,nt,nt,nt,nt,nt,nt
COc1ccc(CC(=O)O/N=C(\N)Cc2cccc3ccccc23)cc1OC,25.3,21.5,4.3,42.1*,-22.1,-1.4,64.8*,2.4,45.0,19.5
CC1=C(C(=O)N2CCCCCC2)CC(CC(=O)NCCN2CCOCC2)C(=O)N1Cc1ccc(F)cc1 (stereo not drawn),-1.2,nt,nt,-0.1,nt,nt,nt,nt,nt,nt
C[C@H]1COC(=O)[C@H](Cc2ccc(F)cc2)C/C=C\C[C@H](CC(=O)N(CCO)Cc2ccccc2)C(=O)N1,8.1,5.4,-36.0,9.6,-16.6,nt,nt,nt,nt,nt
CC1Cn2c(nc(=O)c3c2NCN(CCc2ccccc2)C3)S1 (stereo not drawn),3.9,9.1,6.3,52.8*,6.4,14.8,45.7*,5.8,7.1,3.4
COc1ccc(N2CCN(C(=O)NC(=O)c3ccc(Cl)cc3)CC2)cc1,-6.4,17.8,-4.8,-0.4,-8.9,-14.3,nt,nt,nt,nt
COc1ccc(NC(=O)CCc2nc(-c3ccccc3F)no2)cc1,15.0,23.6,-2.3,47.7*,-12.3,-1.7,67.1*,7.7,44.2,19.5
COc1ccc(N=Cc2ccccc2O)cc1,-8.5,nt,nt,1.4,nt,nt,nt,nt,nt,nt
COc1cccc(N(C(=O)c2snc(C(N)=O)c2N)C(C(=O)NCC2CCCO2)c2cccs2)c1 (stereo not drawn),16.2,4.8,-31.1,-0.5,-17.0,2.8,nt,nt,nt,nt
O=S(=O)(Cc1ccccc1)NCCc1cccc(Cl)c1,-5.8,nt,nt,44.0*,nt,0.8,77.4*,1.4,36.5,1.1
Cc1[nH]c2ccccc2c1CC(=O)Nc1ccc(Oc2cccnc2)cc1,10.3,nt,nt,-0.4,nt,nt,nt,nt,nt,nt
NC(=O)c1cc(-c2csc(NCCc3ccccc3)n2)ccc1O,-10.8,15.2,-17.3,48.8*,-16.3,-1.0,45.9*,6.3,21.2,18.7
CC(=O)NNC(=S)NC(=O)C(c1ccccc1)c1ccccc1,18.8,13.0,-18.0,49.3*,-15.8,-2.4,28.1,19.6*,26.7,24.6*
